{"source": "ChEMBL document CHEMBL3861977", "about": "“Effects of Oleanane-Type Triterpene Saponins from the Leaves of Eleutherococcus senticosus in an Axonal Outgrowth Assay” (J Nat Prod, 2016)", "note": "Activity calls are given as the source filed them. The calls are words filed in the database; no cut-off is given here."}
{"tested_on": "Cortical neurone", "test": "Inhibition of amyloid beta (25 to 35)-induced neuronal degeneration in ddY mouse embryo cortical neurons assessed as restoration of axonal outgrowth by measuring length of phosphorylated neurofilament-H-positive neurites at 10 uM treated 3 days post amyloid beta (25 to 35) stimulation measured after 4 days by fluorescent microscopic analysis", "type": "functional", "method_in_brief": "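Cortical neurons from E14 ddY mouse embryos, plated on poly-D-lysine (5 μg/mL) in neurobasal medium with 12% horse serum, switched to 2% B-27 medium 3−12 h later, 37 °C, 10% CO2. Day 3: 10 μM Aβ25−35 (pre-aggregated 4 days at 37 °C) for 3 days. Then Aβ removed; 10 μM isolate, 0.1% DMSO vehicle or NGF 10 ng/mL for 4 days. Fixed in 4% PFA, stained for pNF-H and DAPI, pNF-H-positive neurite length measured; 10−79 photos per treatment, Dunnett's test.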"}
{"smiles": "CC(=O)OC[C@H]1O[C@@H](OC[C@H]2O[C@@H](OC(=O)[C@]34CC[C@@](C)(C(=O)O)C[C@H]3C3=CC[C@@H]5[C@@]6(C)CC[C@H](O[C@@H]7OC[C@H](O)[C@H](O)[C@H]7O)C(C)(C)[C@@H]6CC[C@@]5(C)[C@]3(C)CC4)[C@H](O)[C@@H](O)[C@@H]2O)[C@H](O)[C@@H](O)[C@@H]1O[C@@H]1O[C@@H](C)[C@H](O)[C@@H](O)[C@H]1O", "inhibition": "Active"}
{"smiles": "CC(=O)OC[C@H]1O[C@@H](OC[C@H]2O[C@@H](OC(=O)[C@]34CCC(C)(C)C[C@H]3C3=CC[C@@H]5[C@@]6(C)CC[C@H](O[C@@H]7OC[C@H](O)[C@H](O)[C@H]7O[C@@H]7O[C@@H](C)[C@H](O)[C@@H](O)[C@H]7O)C(C)(C)[C@@H]6CC[C@@]5(C)[C@]3(C)CC4)[C@H](O)[C@@H](O)[C@@H]2O)[C@H](O)[C@@H](O)[C@@H]1O[C@@H]1O[C@@H](C)[C@H](O)[C@@H](O)[C@H]1O", "inhibition": "Active"}
{"smiles": "C=C1CC[C@]2(C(=O)O[C@@H]3O[C@H](CO[C@@H]4O[C@H](COC(C)=O)[C@@H](O[C@@H]5O[C@@H](C)[C@H](O)[C@@H](O)[C@H]5O)[C@H](O)[C@H]4O)[C@@H](O)[C@H](O)[C@H]3O)CC[C@]3(C)C(=CC[C@@H]4[C@@]5(C)CC[C@H](O[C@@H]6OC[C@H](O)[C@H](O)[C@H]6O)C(C)(C)[C@@H]5CC[C@]43C)[C@@H]2C1", "inhibition": "Active"}
{"smiles": "C=C1CC[C@]2(C(=O)O[C@@H]3O[C@H](CO[C@@H]4O[C@H](COC(C)=O)[C@@H](O[C@@H]5O[C@@H](C)[C@H](O)[C@@H](O)[C@H]5O)[C@H](O)[C@H]4O)[C@@H](O)[C@H](O)[C@H]3O)CC[C@]3(C)C(=CC[C@@H]4[C@@]5(C)CC[C@H](O[C@@H]6OC[C@H](O)[C@H](O)[C@H]6O[C@@H]6O[C@@H](C)[C@H](O)[C@@H](O)[C@H]6O)C(C)(C)[C@@H]5CC[C@]43C)[C@@H]2C1", "inhibition": "Active"}
{"smiles": "C=C1CC[C@]2(C(=O)O[C@@H]3O[C@H](CO[C@@H]4O[C@H](COC(C)=O)[C@@H](O[C@@H]5O[C@@H](C)[C@H](O)[C@@H](O)[C@H]5O)[C@H](O)[C@H]4O)[C@@H](O)[C@H](O)[C@H]3O)CC[C@]3(C)C(=CC[C@@H]4[C@@]5(C)CC[C@H](O[C@@H]6OC[C@H](O)[C@H](O)[C@H]6O[C@@H]6O[C@H](CO)[C@@H](O)[C@H](O)[C@H]6O)C(C)(C)[C@@H]5CC[C@]43C)[C@@H]2C1", "inhibition": "Active"}
{"smiles": "CC(=O)OC[C@H]1O[C@@H](OC[C@H]2O[C@@H](OC(=O)[C@]34CCC(C)(C)C[C@H]3C3=CC[C@@H]5[C@@]6(C)CC[C@H](O[C@@H]7OC[C@H](O)[C@H](O)[C@H]7O[C@@H]7O[C@H](CO)[C@@H](O)[C@H](O)[C@H]7O)C(C)(C)[C@@H]6CC[C@@]5(C)[C@]3(C)CC4)[C@H](O)[C@@H](O)[C@@H]2O)[C@H](O)[C@@H](O)[C@@H]1O[C@@H]1O[C@@H](C)[C@H](O)[C@@H](O)[C@H]1O", "inhibition": "Active"}
{"smiles": "CC(=O)OC[C@H]1O[C@@H](OC[C@H]2O[C@@H](OC(=O)[C@]34CC[C@@](C)(C(=O)O)C[C@H]3C3=CC[C@@H]5[C@@]6(C)CC[C@H](O[C@@H]7OC[C@H](O)[C@H](O)[C@H]7O[C@@H]7O[C@@H](C)[C@H](O)[C@@H](O)[C@H]7O)C(C)(C)[C@@H]6CC[C@@]5(C)[C@]3(C)CC4)[C@H](O)[C@@H](O)[C@@H]2O)[C@H](O)[C@@H](O)[C@@H]1O[C@@H]1O[C@@H](C)[C@H](O)[C@@H](O)[C@H]1O", "inhibition": "Active"}
{"smiles": "C=C1CC[C@]2(C(=O)O[C@@H]3O[C@H](CO[C@@H]4O[C@H](CO)[C@@H](O[C@@H]5O[C@@H](C)[C@H](O)[C@@H](O)[C@H]5O)[C@H](O)[C@H]4O)[C@@H](O)[C@H](O)[C@H]3O)CC[C@]3(C)C(=CC[C@@H]4[C@@]5(C)CC[C@H](O[C@@H]6OC[C@H](O)[C@H](O)[C@H]6O[C@@H]6O[C@@H](C)[C@H](O)[C@@H](O)[C@H]6O)C(C)(C)[C@@H]5CC[C@]43C)[C@@H]2C1", "inhibition": "Active"}
{"smiles": "C[C@@H]1O[C@@H](O[C@H]2[C@H](O)[C@@H](O)[C@H](OC[C@H]3O[C@@H](OC(=O)[C@]45CCC(C)(C)C[C@H]4C4=CC[C@@H]6[C@@]7(C)CC[C@H](O[C@@H]8OC[C@H](O)[C@H](O)[C@H]8O)C(C)(C)[C@@H]7CC[C@@]6(C)[C@]4(C)CC5)[C@H](O)[C@@H](O)[C@@H]3O)O[C@@H]2CO)[C@H](O)[C@H](O)[C@H]1O", "inhibition": "Active"}
{"smiles": "CC(=O)OC[C@H]1O[C@@H](OC[C@H]2O[C@@H](OC(=O)[C@]34CC[C@@](C)(CO)C[C@H]3C3=CC[C@@H]5[C@@]6(C)CC[C@H](O[C@@H]7OC[C@H](O)[C@H](O)[C@H]7O[C@@H]7O[C@@H](C)[C@H](O)[C@@H](O)[C@H]7O)C(C)(C)[C@@H]6CC[C@@]5(C)[C@]3(C)CC4)[C@H](O)[C@@H](O)[C@@H]2O)[C@H](O)[C@@H](O)[C@@H]1O[C@@H]1O[C@@H](C)[C@H](O)[C@@H](O)[C@H]1O", "inhibition": "Active"}
{"smiles": "CC(=O)OC[C@H]1O[C@@H](OC[C@H]2O[C@@H](OC(=O)[C@]34CC[C@@](C)(C=O)C[C@H]3C3=CC[C@@H]5[C@@]6(C)CC[C@H](O[C@@H]7OC[C@H](O)[C@H](O)[C@H]7O[C@@H]7O[C@@H](C)[C@H](O)[C@@H](O)[C@H]7O)C(C)(C)[C@@H]6CC[C@@]5(C)[C@]3(C)CC4)[C@H](O)[C@@H](O)[C@@H]2O)[C@H](O)[C@@H](O)[C@@H]1O[C@@H]1O[C@@H](C)[C@H](O)[C@@H](O)[C@H]1O", "inhibition": "Active"}
{"smiles": "C[C@@H]1O[C@@H](O[C@H]2[C@H](O)[C@@H](O)[C@H](OC[C@H]3O[C@@H](OC(=O)[C@]45CCC(C)(C)C[C@H]4C4=CC[C@@H]6[C@@]7(C)CC[C@H](O[C@@H]8OC[C@H](O)[C@H](O[C@@H]9O[C@H](CO)[C@@H](O)[C@H](O)[C@H]9O)[C@H]8O)C(C)(C)[C@@H]7CC[C@@]6(C)[C@]4(C)C[C@@H]5O)[C@H](O)[C@@H](O)[C@@H]3O)O[C@@H]2CO)[C@H](O)[C@H](O)[C@H]1O", "inhibition": "Active"}
{"smiles": "C[C@@H]1O[C@@H](O[C@H]2[C@H](O[C@H]3CC[C@]4(C)[C@H]5CC=C6[C@@H]7C[C@](C)(C=O)CC[C@]7(C(=O)O[C@@H]7O[C@H](CO[C@@H]8O[C@H](CO)[C@@H](O[C@@H]9O[C@@H](C)[C@H](O)[C@@H](O)[C@H]9O)[C@H](O)[C@H]8O)[C@@H](O)[C@H](O)[C@H]7O)CC[C@@]6(C)[C@]5(C)CC[C@H]4C3(C)C)OC[C@H](O)[C@@H]2O)[C@H](O)[C@H](O)[C@H]1O", "inhibition": "Active"}
{"smiles": "C[C@@H]1O[C@@H](O[C@H]2[C@H](O[C@H]3CC[C@@]4(C)[C@@H](CC[C@]5(C)[C@@H]4CC=C4[C@@H]6CC(C)(C)CC[C@]6(C(=O)O[C@@H]6O[C@H](CO[C@@H]7O[C@H](CO)[C@@H](O[C@@H]8O[C@@H](C)[C@H](O)[C@@H](O)[C@H]8O)[C@H](O)[C@H]7O)[C@@H](O)[C@H](O)[C@H]6O)CC[C@]45C)[C@]3(C)CO)OC[C@H](O)[C@@H]2O)[C@H](O)[C@H](O)[C@H]1O", "inhibition": "Active"}
{"smiles": "C[C@@H]1O[C@@H](O[C@H]2[C@H](O)[C@@H](O)[C@H](OC[C@H]3O[C@@H](OC(=O)[C@]45CC[C@@](C)(C=O)C[C@H]4C4=CC[C@@H]6[C@@]7(C)CC[C@H](O[C@@H]8OC[C@H](O)[C@H](O)[C@H]8O)C(C)(C)[C@@H]7CC[C@@]6(C)[C@]4(C)CC5)[C@H](O)[C@@H](O)[C@@H]3O)O[C@@H]2CO)[C@H](O)[C@H](O)[C@H]1O", "inhibition": "Active"}
{"smiles": "C[C@@H]1O[C@@H](O[C@H]2[C@H](O[C@H]3CC[C@]4(C)[C@H]5CC=C6[C@@H]7CC(C)(C)CC[C@]7(C(=O)O[C@@H]7O[C@H](CO[C@@H]8O[C@H](CO)[C@@H](O[C@@H]9O[C@@H](C)[C@H](O)[C@@H](O)[C@H]9O)[C@H](O)[C@H]8O)[C@@H](O)[C@H](O)[C@H]7O)CC[C@@]6(C)[C@]5(C)CC[C@H]4C3(C)C)OC[C@H](O)[C@@H]2O)[C@H](O)[C@H](O)[C@H]1O", "inhibition": "Active"}
